Screening data: PubChem, several laboratories
In the library only some 1.7% were active in any assay of this set; here they are far more common.
T cell modulator: modulates CD8 T cell binding to vesicles. 2C CD8+ T cell-vesicle binding, flow cytometry; hits give low values. response (vesicle binding), % at 7 µM. 330,000 compounds, 0.068% hits. AID 2052;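 active = response, share of CD8 T cells binding vesicles, and their 90th percentile fluorescence all below set limits, cut at about 80% in these data, passing the limit was not always enough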;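 also: values below 100% mean blocked vesicle binding to the CD8+ T cells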
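incubation = binding step 1.5 h, 37 °C, antibody labelling 20 min, ice | test system = 2C mouse CD8+ T cells | read-out basis = percent CD8+ FL2 mean versus row control | controls = Peptide-free naked vesicles (low) and QL9 vesicles with 0.7% DMSO vehicle (high) | detection = flow cytometry of vesicle-bound cells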
Myeloid diff MLP: myeloid differentiation induction; ER-HoxA9 myeloid progenitors, lysozyme-GFP differentiation, flow cytometry; calls only at 10 µM; 360,000 compounds, 1% hits;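 active = normalized GFP-positive differentiation at or above the plate's own cutoff, the solvent-only control mean plus 3 SD; inconclusive = no clear call, values can overlap the other calls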;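 also: cells exposed to compound for four days before flow analysis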
DSG3 Ab inh: human desmoglein-3 autoantibody binding inhibition; P32926; DSG3-coupled beads, scFv-anti-DSG3-GFP binding, flow cytometry; hits give low values; binding (percent of control), % at 10 µM; 310,000 compounds, 0.48% hits;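 active = binding more than 3 SD below its plate's average and above zero; inconclusive = below that plate limit but binding exactly zero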;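 also: hits lower antibody fragment binding to DSG3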
Target sequence (P32926 whole entry, looked up, the tested form may be a part): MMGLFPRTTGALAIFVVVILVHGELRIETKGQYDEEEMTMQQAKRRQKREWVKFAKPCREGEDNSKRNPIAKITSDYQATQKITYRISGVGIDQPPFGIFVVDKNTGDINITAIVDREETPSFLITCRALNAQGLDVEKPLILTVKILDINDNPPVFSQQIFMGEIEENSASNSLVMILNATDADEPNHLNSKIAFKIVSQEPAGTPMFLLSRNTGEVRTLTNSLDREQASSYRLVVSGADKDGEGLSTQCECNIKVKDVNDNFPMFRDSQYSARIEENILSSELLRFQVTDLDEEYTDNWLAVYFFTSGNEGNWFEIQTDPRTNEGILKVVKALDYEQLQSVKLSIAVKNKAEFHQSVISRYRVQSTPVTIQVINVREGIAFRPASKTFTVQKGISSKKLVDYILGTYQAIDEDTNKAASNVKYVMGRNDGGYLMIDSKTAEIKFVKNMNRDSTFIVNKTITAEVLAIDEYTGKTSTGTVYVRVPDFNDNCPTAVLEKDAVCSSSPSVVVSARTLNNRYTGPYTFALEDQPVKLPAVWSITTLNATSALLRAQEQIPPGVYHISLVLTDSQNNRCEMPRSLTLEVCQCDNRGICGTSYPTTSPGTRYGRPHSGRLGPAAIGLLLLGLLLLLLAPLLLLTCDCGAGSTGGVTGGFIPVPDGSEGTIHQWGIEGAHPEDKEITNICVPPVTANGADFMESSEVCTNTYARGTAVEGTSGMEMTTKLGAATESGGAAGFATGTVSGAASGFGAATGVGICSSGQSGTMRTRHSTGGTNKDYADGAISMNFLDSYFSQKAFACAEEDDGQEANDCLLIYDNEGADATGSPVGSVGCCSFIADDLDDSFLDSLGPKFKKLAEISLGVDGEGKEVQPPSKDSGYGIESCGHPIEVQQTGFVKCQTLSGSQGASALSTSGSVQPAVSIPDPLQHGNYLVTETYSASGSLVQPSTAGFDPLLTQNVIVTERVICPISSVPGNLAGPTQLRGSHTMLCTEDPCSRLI
Vif inh: inhibitors of HIV Vif. inhibition, % at 7.49 µM. HEK293T cells, Vif self-association by quenched fluorescence, imaging, 24 h. AID 602346. 340,000 compounds, 0.35% hits; in the data active = inhibition above about 50%, passing the limit was not always enough; inconclusive = no clear call, values can overlap the other calls; inactive = below about 31%
Large screens that a line does not name were inactive.

COCCN1C(=O)CN(S(C)(=O)=O)CC1(C)C(=O)NCc1ccccc1 (stereo unspecified)	none (no result: T cell modulator, DSG3 Ab inh, Vif inh)
Cc1ccc(NC(=O)Nc2cccc(C)n2)cc1	none
O=C(COC(=O)CCCN=C1NS(=O)(=O)c2ccccc21)NNC(=O)c1ccccc1	none
O=C(c1ccc(-c2ccccc2)cc1)N1CCN(c2nc3ccccc3o2)CC1	DSG3 Ab inh 68.8 (no result: T cell modulator)
Cc1cc(S(=O)(=O)N2CCN(Cc3ccccc3)CC2)c(C)s1	T cell modulator 74.3
O=C(COC(=O)c1cccc2ccccc12)Nc1ncc(C(F)(F)F)cc1Cl	Myeloid diff MLP active (no result: DSG3 Ab inh)
COc1cc(C(=O)Nc2ccc(Oc3ncnc4sc(-c5ccccc5)cc34)cc2)cc(OC)c1OC	DSG3 Ab inh -10
COC(=O)c1ccccc1NC(=O)CSc1nc(N)cc(=O)[nH]1	DSG3 Ab inh 55.6
CCOC(=O)C1=C(C)N=c2s/c(=C\c3cccn3C)c(=O)n2C1c1cccc(OC)c1OC (stereo unspecified)	Myeloid diff MLP active
Cn1ncc2c(N3CCC(Cc4ccccc4)CC3)ncnc21	none
COc1ccc(C(C(=O)NC(C)(C)C)N(CCC(C)C)C(=O)CCC(=O)Nc2cc(C)on2)cc1 (stereo unspecified)	Myeloid diff MLP active
O=C1CCCC/C=C\C[C@H](CC(=O)N(CCO)Cc2ccccc2)C(=O)N[C@@H](c2ccccc2)CO1	T cell modulator 61.9
CC1(C)CC2CC(C)(CN2C(=O)COC(=O)c2cccc([N+](=O)[O-])c2)C1 (stereo unspecified)	none
COc1ccccc1C(=O)Nc1ccc(Oc2ncnc3sc(-c4ccccc4)cc23)cc1	none
CCCCN1C(=O)c2ccc(C(=O)OCC(=O)N3CCN(c4ccccc4)CC3)cc2C1=O	none
CCOc1ccc(CCNC(=O)COC(=O)Cn2cnc3ccccc3c2=O)cc1OCC	Myeloid diff MLP active
CC(=O)Nc1ccc2c(=O)n(-c3ccccc3)sc2c1	DSG3 Ab inh 47.9 (no result: T cell modulator)
CC(=O)N(c1ccccc1)c1ccc([N+](=O)[O-])cc1[N+](=O)[O-]	Myeloid diff MLP active
COc1cc2c(=O)n(Cc3ccccc3)c(=O)n(CC(=O)NCC3CCCO3)c2cc1OC (stereo unspecified)	none
COc1ccc(OCc2nnc(SCC(=O)Nc3cccc(Cl)c3)o2)cc1	Vif inh 51 (no result: DSG3 Ab inh)
OC(c1cc(F)cc(Cl)c1)c1ncc(-c2cccc(C(F)(F)F)c2)[nH]1 (stereo unspecified)	none (no result: T cell modulator, DSG3 Ab inh)
CCOc1ccc(OCCC(=O)OCC(=O)NC(C)c2ccccc2)cc1 (stereo unspecified)	none
CCCn1c(NC(=O)c2ccc(Br)cc2)nc2ccccc21	DSG3 Ab inh 84.9
Cc1ccc(S(=O)(=O)N2Cc3ccccc3CC2C(N)=O)cc1 (stereo unspecified)	none (no result: T cell modulator)
CCCCN(C(=O)c1cc(-c2ccncc2)nc2ccccc12)c1c(N)n(CC(C)C)c(=O)[nH]c1=O	none
COc1ccc(-c2cc(C(=O)Nc3cc(C)on3)no2)cc1	none
Nc1cc(-c2ccccc2)nn1S(=O)(=O)c1ccc(F)cc1	none
COc1ccc(NC(=O)c2oc3ccccc3c2NC(=O)c2ccc(OC)c(OC)c2)c(OC)c1	DSG3 Ab inh 7.3 (no result: T cell modulator)
CC1CCN(CCCNC(=O)c2ccc3c(=O)n(CCc4ccccc4)c(=O)[nH]c3c2)CC1	Vif inh 51.9
Cc1ccc2nc(N3C(=O)C(O)=C(C(=O)c4ccc(C)o4)C3c3ccc(O)cc3)sc2c1 (stereo unspecified)	Myeloid diff MLP active
O=C(Nc1cccnc1)C1Cc2c(-c3ccco3)ccnc2O1 (stereo unspecified)	none (no result: T cell modulator, DSG3 Ab inh)
O=C1OC(Sc2ccccc2)(c2ccccc2)c2ccccc21 (stereo unspecified)	none (no result: T cell modulator)
O=C1Nc2ccccc2/C1=N\N=C\C1=C(N2CCOCC2)C(=C\c2ccccc2)/CC1	Myeloid diff MLP inconclusive, DSG3 Ab inh 80
CCCCCCn1c(=O)n2n(c1=O)C[C@]1(OC(=O)Nc3c(C)noc3C)CN(S(=O)(=O)c3ccc(C)cc3)C[C@]1(O)C2	none (no result: T cell modulator, DSG3 Ab inh)
CCCOc1ccc(F)cc1-c1cc(C(=O)NCc2ccccc2OC)[nH]n1	none (no result: T cell modulator, DSG3 Ab inh)
Cc1c2ccncc2cc2c1[nH]c1ccccc12	Myeloid diff MLP inconclusive (no result: T cell modulator)
CC1(C(=O)Nc2ccc(Cl)c(Cl)c2)CCN1CCc1ccccc1 (stereo unspecified)	none (no result: T cell modulator, DSG3 Ab inh)
COc1ccc(/C(O)=C2/C(=O)C(=O)N(Cc3cccnc3)C2c2ccco2)cc1OC (stereo unspecified)	T cell modulator 48 (no result: DSG3 Ab inh)
O=C(N/N=C/c1ccc([N+](=O)[O-])o1)c1sc2ccccc2c1Cl	DSG3 Ab inh 81.8
Cc1c([N+](=O)[O-])cc(C(=O)Nc2ccc(NC(=O)c3ccco3)cc2)cc1[N+](=O)[O-]	DSG3 Ab inh 96.0
O=C(NCc1nnnn1-c1ccc(Cl)cc1)C(=O)c1c[nH]c2ccccc12	none (no result: T cell modulator)
CCCNc1c(F)c(F)c2c(C)c3ccccc3nc2c1F	Myeloid diff MLP active (no result: Vif inh)
O=C(Cn1ncc2c(=O)oc3ccccc3c21)NCC1COc2ccccc2O1 (stereo unspecified)	DSG3 Ab inh 88.3
Nc1[nH]c(C(=O)c2ccccc2)c(-c2ccccc2C(F)(F)F)c1C(=O)NCCc1c[nH]c2ccccc12	none (no result: T cell modulator, DSG3 Ab inh, Vif inh)
COc1ccc(N2CCN(CC(=O)Nc3ccccc3C(=O)NC(C)c3ccccc3)CC2)cc1 (stereo unspecified)	Myeloid diff MLP active (no result: T cell modulator)
O=C(Nc1ccc(Cl)c([N+](=O)[O-])c1)c1ccco1	none
Cc1ccc2[nH]c3c(c2c1)CN(C(=O)CN1CC(C)OC(C)C1)CC3 (stereo unspecified)	Myeloid diff MLP active (no result: DSG3 Ab inh)
CCCCn1c(-c2ccc(Br)cc2F)nc2c1c(=O)[nH]c(=O)n2CC(C)C	DSG3 Ab inh 55.8
COC(=O)c1[nH]c2c(c1C)C(=O)CC(c1cccc(OC)c1)C2 (stereo unspecified)	Vif inh inconclusive (no result: Myeloid diff MLP)
CC1(C)N=C(N)N=C(N)N1c1cccc(C#N)c1	Myeloid diff MLP inconclusive (no result: T cell modulator)
CCNC(=O)c1cc2c(c(-c3cccc(-c4cccc(C(=O)N(C)C)c4)c3)n1)[C@@H](CCO)N(S(=O)C(C)(C)C)C2 (stereo partly specified)	none (no result: T cell modulator, DSG3 Ab inh)
Cn1cc(CN2CCc3c([nH]c4ccccc34)C2C(C)(C)C)cn1 (stereo unspecified)	Vif inh 86.4
COc1ccc(CNC(=O)c2ccc(-c3ccccc3)cc2)cc1	none
CC(=O)NC(=S)Nc1cccc2ccc(C)nc12	none
Cc1ccc(N2CC(C(=O)Nc3ccc(N4CCOCC4)cc3)CC2=O)cc1C (stereo unspecified)	DSG3 Ab inh -0.9
CCCN1CCc2c(sc(NC(=S)NC(=O)c3ccccc3)c2C#N)C1	Myeloid diff MLP active
COc1ccc(N2CCN(C(=O)c3cccc(Cn4cc(Cl)cn4)c3)CC2)cc1	DSG3 Ab inh 26.4 (no result: Vif inh)
CCCc1cc2c(cc1N(C)S(=O)(=O)c1ccccc1)OCO2	none (no result: T cell modulator, DSG3 Ab inh)
N=c1c(C(=O)NC2CCCCC2)cc2c(=O)n3ccccc3nc2n1Cc1ccccc1	none
